Data set [1] is described as follows: Cytotoxicity against human Huh-7 cells assessed as reduction in cell viability incubated for 24 hrs by MTT assay. The format is toxicity, cell-based.
Data set [2] can be described thus: Cytotoxicity against human HEK293 cells assessed as reduction in cell viability incubated for 24 hrs by MTT assay. The class given is toxicity, cell-based.
A short description of data set [3]: Selectivity index, ratio of CC50 for human Huh-7 cells to IC50 for antiplasmodial activity against chloroquine resistant Plasmodium falciparum INDO infected in human erythrocytes. The class given is toxicity, cell-based. The settings on record: read-out: Ratio CC50/IC50. An outline of the steps:
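Selectivity index = CC50 / PfINDO IC50. CC50 came from MTT assays: 10^4 HEK293 or HUH7 cells per well, seeded overnight and exposed to 0–100 μM for 24 h, then MTT for 4 h at 37 °C with formazan dissolved in DMSO and read at A570. Controls were 0.8% DMSO (full growth) and 10% DMSO (zero growth).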

For data set [4], the system named is Plasmodium falciparum. In words: Antiplasmodial activity against chloroquine resistant ring stage Plasmodium falciparum INDO infected in human erythrocytes assessed as reduction in parasitemia at 1.79 uM incubated for 12 hrs by time-kill kinetics based FACS analysis relative to control. The class given is functional, Erythrocyte. Details: scale not given: the % may be the effect or the level left. An outline of the steps:
(§1)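 PfINDO rings were exposed to 2.25 or 1.79 μM, with compound washed out by centrifugation at 12, 24, 36, 48 or 57 h. Cultures were then grown drug-free to a total of 96 h. Parasitemia at the end of the second cycle was counted by FACS on 10^5 cells.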
In general terms: In flow cytometry, cells or beads pass a laser one at a time.

Data set [5] relates to Plasmodium falciparum. In words: Antiplasmodial activity against artemisinin-resistant early ring stage Plasmodium falciparum Cam3.1R539T infected in human erythrocytes assessed as reduction in parasite growth at 10 times IC50 concentration preincubated for 6 hrs followed by media replacement without compound for 66 hrs and measured after 72 hrs by Giemsa-staining based analysis. The format is functional, organism-based. To be noted: Erythrocyte. The gist of the method: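 Ring-stage survival assay. PfCam3.1R539T or PfINDO rings (0–3 h post-invasion), 1% parasitemia, 2% haematocrit, were exposed to 10× IC50 for 6 h. Compound was removed by three PBS washes, then cultures were grown 66 h in fresh medium. At 72 h, stage progression was assessed on Giemsa smears and revival by SYBR Green I lysis. Triplicate biological samples.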

Data set [6] deals with Plasmodium falciparum. Description: Additive antiplasmodial activity against multidrug-resistant Plasmodium falciparum Cam3.1R539T infected in human erythrocytes at 8 times IC50 concentration incubated for 72 hrs in presence of pyrimethamine by SYBR green I staining based fluorescence assay. The format is functional, organism-based. To be noted: Erythrocyte. An outline of the steps:
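P. falciparum Cam3.1R539T in O+ human erythrocytes, 1% parasitemia, 2% haematocrit. 8× IC50 stocks of test compound and standard drug were mixed at molar ratios 4:1, 3:2, 2:3 and 1:4, then serially diluted two-fold. Plates were incubated 72 h at 37 °C and read by SYBR Green I lysis. Controls were 0.4% DMSO (100% growth) and 4 μM chloroquine (0% growth). ΣFIC = FICA + FICB; <1 synergistic, 1.0–2.0 additive, >2.0 antagonistic.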

Data set [7] can be described thus: Toxicity in mouse assessed as appetite loss at 100 mg/kg, po measured after 45 mins. The format is organism-based. To be noted: in vivo, 0.75 h. The gist of the method: (§2)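 Acute oral toxicity per OECD 423. Mice were fasted 4 h, given a single 100 mg/kg oral dose, and observed for 45 min for signs of acute toxicity, compared with untreated controls.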
A short description of data set [8]: Toxicity in mouse assessed as effect on urination at 100 mg/kg, po measured after 45 mins. The format is organism-based. The settings on record: in vivo, 0.75 h. An outline of the steps: as §2
A short description of data set [9]: Toxicity in mouse assessed as effect on rate of respiration at 100 mg/kg, po measured after 45 mins. The format is organism-based. To be noted: in vivo, 0.75 h. An outline of the steps:
as §2

A short description of data set [10]: Toxicity in mouse assessed as drowsiness at 100 mg/kg, po measured after 45 mins. The class given is organism-based. To be noted: in vivo, 0.75 h. The gist of the method: as §2
A short description of data set [11]: Toxicity in mouse assessed as diarrhea at 100 mg/kg, po measured after 45 mins. The format is organism-based. The settings on record: in vivo, 0.75 h. The gist of the method:
as §2

Data set [12] can be described thus: Toxicity in mouse assessed as lacrimation at 100 mg/kg, po measured after 45 mins. The format is organism-based. To be noted: in vivo, 0.75 h. The gist of the method: as §2
Data set [13] in a line: Toxicity in mouse assessed as coma at 100 mg/kg, po measured after 45 mins. The class given is organism-based. To be noted: in vivo, 0.75 h. The gist of the method: as §2
A short description of data set [14]: Binding affinity to Plasmodium falciparum GAP50 assessed as dissociation constant by SPR analysis. The gist of the method: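 GAP50 at 50 μg ml−1 in 10 mM acetate pH 4.5 was amine-coupled (EDC/NHS) onto a CM5 chip. Analytes at several concentrations in 5% DMSO/1× PBS; association 60 s, dissociation 120 s, flow 30 μl min−1. Regeneration with 10 mM glycine pH 3.0 for 30 s. Sensorgrams fitted to a 1:1 Langmuir model giving ka, kd and KD.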
Background: Surface plasmon resonance follows binding to a sensor surface in real time, without labels.

Data set [15] relates to Plasmodium falciparum. Description: Antiplasmodial activity against chloroquine resistant Plasmodium falciparum INDO infected in human erythrocytes assessed as inhibition of parasite growth at 100 uM incubated for 72 hrs by SYBR green I staining based fluorescence plate reader analysis relative to control. The class given is functional. To be noted: Erythrocyte. The gist of the method:
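Single-concentration screen at 100 μM against PfINDO, triplicate wells, 72 h. Final DMSO was 0.4%. Growth was read by SYBR Green I lysis (excitation 485, emission 530 nm) and expressed relative to untreated culture, taken as 100% growth.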

The test system of data set [16] is Plasmodium falciparum. In words: Antiplasmodial activity against chloroquine sensitive Plasmodium falciparum 3D7 infected in human erythrocytes assessed as inhibition of parasite growth at 100 uM incubated for 72 hrs by SYBR green I staining based fluorescence plate reader analysis relative to control. The format is functional. To be noted: 3D7, Erythrocyte. The gist of the method: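 Pf3D7 grown in O+ human erythrocytes at 4% haematocrit, Albumax (0.05%)-RPMI, 37 °C, 5% O2/5% CO2/90% N2, sorbitol-synchronised at ring stage. Single-point screen at 100 μM, final DMSO 0.4%, triplicate wells, 72 h. Read-out by SYBR Green I lysis buffer (Tris pH 7.5, EDTA, saponin, Triton X-100), 1 h dark at 37 °C, ex 485/em 530 nm. Growth expressed relative to untreated culture.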

Data set [17] relates to Plasmodium falciparum. In words: Antiplasmodial activity against chloroquine resistant schizont stage Plasmodium falciparum INDO infected in human erythrocytes assessed as prevention of schizont rupture at 4.30 uM incubated for 4 hrs by time-kill kinetics based FACS analysis. The class given is functional, organism-based. The settings on record: Erythrocyte, dose 4.3 µM. The gist of the method: (§3)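 PfINDO early schizonts (32–36 h post-invasion) and late schizonts (42–45 h post-invasion) were exposed to 5.62 or 4.30 μM for up to 16 h, washed at 4 h intervals, then cultured drug-free to a total of 96 h. Parasitemia was counted by FACS on 10^5 cells at the end of the second cycle; schizont rupture was checked microscopically.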

Data set [18] concerns Plasmodium falciparum. In words: Antiplasmodial activity against chloroquine resistant ring stage Plasmodium falciparum INDO infected in human erythrocytes assessed as reduction in parasitemia at 2.25 uM incubated for 12 hrs by time-kill kinetics based FACS analysis relative to control. The format is functional, Erythrocyte. Further details: scale not given: the % may be the effect or the level left. The gist of the method:
as §1

Data set [19] deals with Plasmodium falciparum. Description: Antiplasmodial activity against chloroquine resistant schizont stage Plasmodium falciparum INDO infected in human erythrocytes assessed as decrease in parasitemia at 5.62 uM incubated for 4 hrs by time-kill kinetics based FACS analysis. The format is functional, organism-based. To be noted: Erythrocyte. An outline of the steps: as §3

The subject of data set [20] is Plasmodium falciparum. Description: Antiplasmodial activity against chloroquine resistant segmental schizont stage Plasmodium falciparum INDO infected in human erythrocytes assessed inhibition of rupture at 5.62 uM preincubated with compound for 8 hrs followed by media replacement without compound and measured after 48 hrs by SYBR Green staining based FACS analysis. The class given is functional, organism-based. The settings on record: Erythrocyte.

Data set [21] concerns Plasmodium falciparum. In words: Antiplasmodial activity against chloroquine resistant schizont stage Plasmodium falciparum INDO infected in human erythrocytes assessed as prevention of schizont rupture at 5.62 uM incubated for 4 hrs by time-kill kinetics based FACS analysis. The settings on record: Erythrocyte. The class given is functional, organism-based. An outline of the steps:
as §3

Each structure is given as a SMILES string. Active and inactive are the calls of the source. The calls are words filed in the database; no cut-off is given here. Where only a bound is given, the exact number is not on record here.

As for `O=C(Cn1nnc(-c2cccc([N+](=O)[O-])c2)n1)N1CCN(c2ccnc3cc(Cl)ccc23)CC1`, the half-maximal cytotoxic concentration (CC50) at 24 h in [1] was 400 µM; in data set [2] it was above 400 µM. Also, the selectivity ratio in data set [3] was found to be 223. For the same compound, the Activity is around 22% in data set [4]; “Non-Toxic” in data set [7]; “Non-Toxic” in [8]; “Non-Toxic” in data set [9]; “Non-Toxic” in data set [10]; “Non-Toxic” in data set [11]. In addition, the Activity result in data set [12] and in [13] was “Non-Toxic” throughout. The outcome in data set [5] and in [6] was Active. Moreover, in [14], the Kd came to 0.006 s⁻¹. Besides, the inhibition at 100 µM in data set [15] and in [16] was above 50% throughout. For the same compound, the outcome in [17] was inactive.

For the compound `Clc1ccc2c(N3CCN(CCCn4nnc(-c5ccc(Br)cc5)n4)CC3)ccnc2c1`, the CC50 at 24 h in [1] worked out at 288 µM; in [2], 400 µM. For the same compound, in data set [3], the selectivity ratio was 128. Besides, the Activity in data set [18] is listed as around 22%; in data set [7], “Non-Toxic”; in data set [8], “Non-Toxic”; in [9] it was “Non-Toxic”; in data set [10], “Non-Toxic”; in data set [11], “Non-Toxic”. Further, the Activity result in data set [12] and in data set [13] was “Non-Toxic” in each case. The result in data set [19], in data set [20] and in data set [21] was Active. In data set [5], the outcome was inactive. Also, the Kd in data set [14] is 0.191 s⁻¹. In addition, the inhibition at 100 µM in data set [15] and in data set [16] was above 50% each time.

As a reminder, the CC50 is the concentration that lowers cell viability or growth by half. The inhibition is the change of the read-out against control, counted positive when it falls.

The values above are taken from ChEMBL document CHEMBL5335820, “Novel quinolinepiperazinyl-aryltetrazoles targeting the blood stage of Plasmodium falciparum” (RSC Med Chem, 2024).
